This is an account of results in ChEMBL document CHEMBL4400539, “Discovery of a Novel Chemotype of Histone Lysine Methyltransferase EHMT1/2 (GLP/G9a) Inhibitors: Rational Design, Synthesis, Biological Evaluation, and Co-crystal Structure” (J Med Chem, 2019).

The target in data set [1] is T1, Histone-lysine N-methyltransferase EHMT2 (Homo sapiens, UniProt Q96KQ7).
T1 sequence (Q96KQ7 whole entry): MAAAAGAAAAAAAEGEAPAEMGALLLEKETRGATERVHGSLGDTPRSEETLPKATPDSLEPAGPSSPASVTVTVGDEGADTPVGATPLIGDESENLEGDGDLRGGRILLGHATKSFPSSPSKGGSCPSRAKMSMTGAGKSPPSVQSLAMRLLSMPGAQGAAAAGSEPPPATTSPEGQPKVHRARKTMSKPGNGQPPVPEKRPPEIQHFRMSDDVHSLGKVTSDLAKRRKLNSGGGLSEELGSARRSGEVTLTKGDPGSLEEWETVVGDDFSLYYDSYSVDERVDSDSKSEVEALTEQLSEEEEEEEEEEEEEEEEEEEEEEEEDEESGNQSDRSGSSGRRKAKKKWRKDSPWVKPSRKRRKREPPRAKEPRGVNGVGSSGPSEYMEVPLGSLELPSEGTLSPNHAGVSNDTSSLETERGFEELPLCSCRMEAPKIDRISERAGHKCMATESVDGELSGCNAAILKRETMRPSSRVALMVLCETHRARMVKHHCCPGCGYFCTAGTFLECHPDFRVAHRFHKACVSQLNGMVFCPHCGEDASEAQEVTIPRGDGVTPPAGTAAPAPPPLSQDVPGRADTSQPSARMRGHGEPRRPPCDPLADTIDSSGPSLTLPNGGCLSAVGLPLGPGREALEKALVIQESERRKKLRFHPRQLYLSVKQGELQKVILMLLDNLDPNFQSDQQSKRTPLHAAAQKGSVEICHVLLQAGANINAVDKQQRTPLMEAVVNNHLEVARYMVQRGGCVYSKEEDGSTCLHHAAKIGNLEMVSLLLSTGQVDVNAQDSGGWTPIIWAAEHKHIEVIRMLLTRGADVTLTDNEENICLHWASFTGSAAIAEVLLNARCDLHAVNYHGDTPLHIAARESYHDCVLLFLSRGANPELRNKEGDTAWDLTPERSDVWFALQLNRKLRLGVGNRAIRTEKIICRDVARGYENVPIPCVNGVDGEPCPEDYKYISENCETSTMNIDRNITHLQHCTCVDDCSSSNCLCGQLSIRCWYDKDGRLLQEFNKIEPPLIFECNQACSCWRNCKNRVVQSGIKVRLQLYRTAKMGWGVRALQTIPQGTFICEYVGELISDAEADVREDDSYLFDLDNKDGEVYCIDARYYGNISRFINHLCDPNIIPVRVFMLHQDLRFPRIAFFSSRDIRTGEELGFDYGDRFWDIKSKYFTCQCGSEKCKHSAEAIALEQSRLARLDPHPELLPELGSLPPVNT
The data set can be described thus: Inhibition of recombinant human G9a using biotinylated-Histone H3 peptide (1 to 21 residues) after 30 mins in presence of SAM by AlphaLISA assay. In general terms: In Alpha technology, singlet oxygen from a donor bead excites a nearby acceptor bead.

In data set [2] the target is T2, Histone-lysine N-methyltransferase EHMT1 (Homo sapiens) (UniProt Q9H9B1).
T2 sequence (whole entry): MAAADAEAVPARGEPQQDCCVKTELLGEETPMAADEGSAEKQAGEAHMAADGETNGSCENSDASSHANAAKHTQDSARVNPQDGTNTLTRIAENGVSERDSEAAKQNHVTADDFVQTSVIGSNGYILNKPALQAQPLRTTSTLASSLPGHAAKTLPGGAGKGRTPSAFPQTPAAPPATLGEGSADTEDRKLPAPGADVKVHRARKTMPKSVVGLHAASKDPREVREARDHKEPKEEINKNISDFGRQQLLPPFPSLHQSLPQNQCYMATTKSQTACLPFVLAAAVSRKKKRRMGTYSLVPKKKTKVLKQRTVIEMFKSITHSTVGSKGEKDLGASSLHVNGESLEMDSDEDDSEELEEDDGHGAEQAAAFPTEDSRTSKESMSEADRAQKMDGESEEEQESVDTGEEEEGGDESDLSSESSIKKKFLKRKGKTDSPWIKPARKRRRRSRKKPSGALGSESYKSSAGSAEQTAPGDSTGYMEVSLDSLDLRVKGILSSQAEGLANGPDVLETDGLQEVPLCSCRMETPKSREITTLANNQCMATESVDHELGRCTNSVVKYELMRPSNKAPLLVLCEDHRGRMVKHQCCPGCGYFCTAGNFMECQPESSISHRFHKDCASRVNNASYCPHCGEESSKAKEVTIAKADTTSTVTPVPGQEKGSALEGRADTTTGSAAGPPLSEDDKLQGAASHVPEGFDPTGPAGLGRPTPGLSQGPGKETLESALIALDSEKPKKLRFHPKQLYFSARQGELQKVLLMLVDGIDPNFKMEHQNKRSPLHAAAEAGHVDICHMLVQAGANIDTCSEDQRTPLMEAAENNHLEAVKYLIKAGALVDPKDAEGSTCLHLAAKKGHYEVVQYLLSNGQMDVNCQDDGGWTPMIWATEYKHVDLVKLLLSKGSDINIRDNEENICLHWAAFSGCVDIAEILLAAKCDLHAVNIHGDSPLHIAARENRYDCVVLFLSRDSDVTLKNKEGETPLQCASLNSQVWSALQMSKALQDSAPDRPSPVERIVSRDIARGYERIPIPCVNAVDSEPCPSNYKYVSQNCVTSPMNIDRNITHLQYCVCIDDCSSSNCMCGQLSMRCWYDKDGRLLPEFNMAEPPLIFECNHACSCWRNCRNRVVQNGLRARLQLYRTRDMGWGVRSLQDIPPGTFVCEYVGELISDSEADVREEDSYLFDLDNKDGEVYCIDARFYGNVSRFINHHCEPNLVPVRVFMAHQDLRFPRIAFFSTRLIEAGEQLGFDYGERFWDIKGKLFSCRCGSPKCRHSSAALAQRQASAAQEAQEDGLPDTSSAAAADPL
The data set can be described thus: Inhibition of recombinant human GLP at 10 uM using biotinylated-Histone H3 peptide (1 to 21 residues) after 30 mins by AlphaLISA assay relative to control.

Data set [3] concerns MDA-MB-231. The data set can be described thus: Cytotoxicity against human MDA-MB-231 cells assessed as reduction in cell viability up to 5 uM after 72 hrs by MTT assay. Format: cell-based. The note with it: mda-mb-231, 72 h. The essentials:
(§1)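 MCF-7, MDA-MB-231 and U-343 cells exposed 24, 48 and 72 h to 0.05, 0.5, 5 and 50 μM compound; viability by MTT reduction to formazan versus vehicle; mean ± SD of at least three independent experiments.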
On the technique in general: Formazan colour is commonly taken as a measure of viable cells.

Data set [4] deals with MCF7. In words: Cytotoxicity against human MCF7 cells assessed as reduction in cell viability at 0.05 to 50 uM after 48 to 72 hrs by MTT assay. Format: cell-based. The note with it: mcf7, 50 µM. The method in brief:
as §1

Data set [5] has as its target T3, Histone-lysine N-methyltransferase EHMT2 (Homo sapiens) (UniProt Q96KQ7).
T3 sequence (whole entry): T1 sequence (Q96KQ7 whole entry)

For data set [6], the target named is T3, Histone-lysine N-methyltransferase EHMT2 (Homo sapiens). The source holds these as a separate data set.
The target in data set [7] is T1, Histone-lysine N-methyltransferase EHMT2. The data set can be described thus: Non-competitive inhibition of recombinant human G9a using biotinylated-Histone H3 peptide (1 to 21 residues) as substrate after 30 mins in presence of varying concentration of SAM by Lineweaver-Burk plot analysis.

Each structure is given as a SMILES string.

By IC50 is commonly meant the concentration needed to halve the response being measured. For orientation: inhibition means the change of the read-out against control, counted positive when it falls. As a reminder, the Ki is a measure of affinity in units of concentration, obtained from inhibition or displacement.

With `COc1cc2c(cc1OCCCN1CCCC1)N=C(C1CCCCC1)CN=C2NC1CCN(C(C)C)CC1`, the IC50 in data set [1] came out at 23 nM. In data set [2], the inhibition is 95%. Besides, the Activity result in data set [3] was “Non-Toxic”; in data set [4], “Toxic”. The compound further yielded a Ka in data set [5] of 550. In addition, the Kdiss in data set [6] is 0.0351. Besides, the Ki in data set [7] was determined as 3.6 nM.
